# Results gathered from unrelated publications.
# Lines come from different studies, so protocols differ.
# Effect on: cell growth or viability
Compound,cell line,method,time,setting,CC50
COc1ccc(NC(=O)N2CCCCN3C[C@H](c4ccc(C#Cc5ccccc5)cc4)[C@@H]3C2)cc1,HEK-293T,,,,25 µM
Cc1ccc(S(=O)(=O)Nc2nc(N)c(-c3nc4ccccc4s3)c(-c3ccc(F)cc3)n2)cc1,BGM,,,,190 µg/mL
CCOP(=O)(OCC)[C@@H]1C[C@H](n2cc(-c3ccc(F)cc3F)nn2)ON1C,human T-lymphocyte,,72 h,,≥ 250 µM
O=C(O)/C=C/C=C/c1cccc(Oc2cc(Cl)cc(Cl)c2)c1,Huh-7,MTT,24 h,,> 200 µM
CCOP(=O)(OCC)[C@@H]1C[C@@H](n2cc(-c3ccccn3)nn2)ON1C (racemic),human T-lymphocyte,,72 h,,> 250 µM
CCOc1ccc(-c2nc(CNCCc3ccc(F)cc3)cs2)cc1,Huh-7,MTT,24 h,,87.8 µM
CCOP(=O)(OCC)[C@@H]1C[C@H](n2cc(Cn3cc(C)c(=O)[nH]c3=O)nn2)ON1C (racemic),human T-lymphocyte,,72 h,,> 250 µM
Cc1ccc(S(=O)(=O)Nc2nc(N)c(-c3nc4ccccc4s3)c(-c3ccc(Cl)cc3)n2)cc1,BGM,,,,190 µg/mL
C[C@@H](c1cc(Cl)cc(Cl)c1)N(C)c1ncc2c(N)nc(N)nc2n1,Huh-7,MTT,24 h,,57.6 µM
CCOP(=O)(OCC)[C@@H]1C[C@@H](n2cc(-c3cccc(F)c3)nn2)ON1C (racemic),human T-lymphocyte,,72 h,,> 250 µM
CC(C)OC(=O)C(C)(C)Oc1ccc(C(=O)c2ccc(Cl)cc2)cc1,LX-2,ATP luminescence,48 h,serum-free,> 50 µM
CO[C@H]1/C=C/O[C@@]2(C)Oc3c(C)c(O)c4c(O)c(c(/C=N/N5CCN(C)CC5)c(O)c4c3C2=O)NC(=O)/C(C)=C\C=C[C@H](C)[C@H](O)[C@@H](C)[C@@H](O)[C@@H](C)[C@H](OC(C)=O)[C@@H]1C,Huh-7,MTT,24 h,,304 µM
CCOP(=O)(OCC)[C@@H]1C[C@H](n2cc(Cn3ccc(NC(C)=O)nc3=O)nn2)ON1C (racemic),human T-lymphocyte,,72 h,,> 250 µM
Nc1nc(NS(=O)(=O)c2ccccc2)nc(-c2ccc(F)cc2)c1-c1nc2ccccc2s1,BGM,,,,180 µg/mL
CO[C@H]1C[C@@H](C[C@H](C)[C@H]2CC(=O)[C@@H](C)/C=C(\C)[C@H](O)[C@H](OC)C(=O)[C@@H](C)C[C@@H](C)/C=C/C=C/C=C(\C)[C@H](OC)C[C@H]3CC[C@H](C)[C@](O)(O3)C(=O)C(=O)N3CCCC[C@@H]3C(=O)O2)CC[C@@H]1OCCO (racemic),Huh-7,MTT,24 h,,15.9 µM
CCOP(=O)(OCC)[C@@H]1C[C@@H](n2cc(C(=O)OC)nn2)ON1C (relative stereo),human T-lymphocyte,,72 h,,> 250 µM
Nc1nc(NS(=O)(=O)c2ccccc2)nc(-c2ccc(Cl)cc2)c1-c1nc2ccccc2s1,BGM,,,,230 µg/mL
Cc1ccc2c(c1C)NC(=O)[C@]21NN=C(c2ccccc2)S1,Huh-7,MTT,24 h,,28.6 µM
CC(C)c1cc(Oc2c(Cl)cc(-n3nc(C#N)c(=O)[nH]c3=O)cc2Cl)n[nH]c1=O,LX-2,ATP luminescence,48 h,serum-free,> 50 µM
CCOP(=O)(OCC)[C@@H]1C[C@H](n2cc(Cn3cnc4c(N)ncnc43)nn2)ON1C (relative stereo),human T-lymphocyte,,72 h,,> 250 µM
N=C(N)c1ccc(OCCCCCOc2ccc(C(=N)N)cc2)cc1,Huh-7,MTT,24 h,,9.24 µM
CCOP(=O)(OCC)[C@@H]1C[C@H](n2cc(-c3nccn3C)nn2)ON1C,human T-lymphocyte,,72 h,,> 250 µM
O=C1OC[C@H]2OC(O)[C@H](O)[C@@H](O)[C@@H]2OC(=O)c2cc(O)c(O)c(O)c2-c2c(O)c(O)c3oc(=O)c4c(c(O)c(O)c5oc(=O)c2c3c54)-c2c1cc(O)c(O)c2O (mixture of isomers),Huh-7,MTT,,,> 5000 µM
COc1ccc(NC(=O)N2CCCCN3[C@H](CN(C)S(C)(=O)=O)[C@H](c4ccc(C#Cc5ccccc5)cc4)[C@@H]3C2)cc1,HEK-293T,,,,> 40 µM
C=C1CN(S(=O)(=O)c2ccc(C)cc2)CCCN(CCc2ccccc2)CCCN(S(=O)(=O)c2ccc(C)cc2)C1,HEK-293T,resazurin,72 h,,> 50 µM
CCO[C@H](COc1ccc(C(F)(F)F)cc1)CSc1ccc(OCC(=O)O)c(C)c1,LX-2,ATP luminescence,48 h,serum-free,> 50 µM
O=C(O)c1ccc(-n2nc(-c3ccccc3O)nc2-c2ccccc2O)cc1,Huh-7,MTT,24 h,,> 200 µM
